Experiments:
[1] = biological target: bullfrog sympathetic ganglia SPR (bfSPR) (Aquarana catesbeiana, UniProt Q98982); test: Whole cell recording of M-type K+ current; assay type: cell-based; conditions: for inhibition of IM: single bullfrog sympathetic neurons
[2] = Fluorophore spectral analysis; assay type: physicochemical; conditions: 10 nM in PBS, pH 7.4
Procedure, shortened: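 Fluorophore-labelled substance P conjugates were analysed in a spectrofluorometer at 10 nM in PBS, pH 7.4, as solvent. Excitation and emission spectra were recorded for each conjugate, and peak wavelengths were read from the curves.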

bullfrog sympathetic ganglia SPR (bfSPR), sequence (Q98982 whole entry): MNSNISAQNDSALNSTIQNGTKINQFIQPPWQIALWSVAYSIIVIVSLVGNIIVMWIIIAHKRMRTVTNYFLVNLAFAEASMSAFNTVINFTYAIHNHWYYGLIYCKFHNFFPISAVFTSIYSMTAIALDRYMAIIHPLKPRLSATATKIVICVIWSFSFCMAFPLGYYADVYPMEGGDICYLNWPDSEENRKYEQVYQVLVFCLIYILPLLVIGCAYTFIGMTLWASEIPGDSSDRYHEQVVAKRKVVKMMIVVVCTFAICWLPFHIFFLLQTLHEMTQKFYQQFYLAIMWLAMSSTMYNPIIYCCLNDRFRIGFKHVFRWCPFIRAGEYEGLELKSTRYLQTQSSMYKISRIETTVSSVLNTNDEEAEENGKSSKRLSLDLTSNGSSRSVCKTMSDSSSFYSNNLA

inhibition of IM ([1]; 100 nM, 0.1 µM)	inhibition of IM ([1]; 1 μM)	Compound	inhibition at 0.1 µM ([1]; read-out: inhibition of IM) [%]	peak excitation [2] [nm]	peak of the emission curve [2] [nm]
–	–	CSCC[C@H](NC(=O)[C@H](CC(C)C)NC(=O)CNC(=O)[C@H](Cc1ccccc1)NC(=O)[C@H](Cc1ccccc1)NC(=O)[C@H](CCC(N)=O)NC(=O)[C@H](CCC(N)=O)NC(=O)[C@@H]1CCCN1C(=O)[C@H](CCCCN)NC(=O)[C@@H]1CCCN1C(=O)[C@@H](N)CCCN=C(N)N)C(N)=O [SP, reference compound]	~70	–	–
did not inhibit IM	did not inhibit IM	Alexa 488-SP: Substance P with Alexa 488 covalently linked at Lys3; Molecular Probes product S-13426	–	490	515
–	–	fluorescein-SP: Substance P with fluorescein covalently linked at Lys3; Molecular Probes product S-13424	–	495	520

From paper PMC33344 (BMC Chemical Biology, 2001)
